We go through 13 compounds from ChEMBL document CHEMBL2203249, “Optimization of a small tropomyosin-related kinase B (TrkB) agonist 7,8-dihydroxyflavone active in mouse models of depression” (J Med Chem, 2012).

Data set [1] concerns HepG2. The data set can be described thus: Genotoxicity in human HepG2 cells assessed as micronuclei formation at 50 uM after 24 hrs by DAPI staining. The class given is toxicity, cell-based. To be noted: hepg2, 24 h. In outline:
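HepG2 cells were exposed to 50 μM for 24 h, with benzo(a)pyrene as positive control. Cells were swollen in hypotonic KCl/NaCl for 10 min at 37°C, fixed in methanol/acetic acid 3:1 and stained with DAPI at 2 μg/ml. Three independent experiments, one-way ANOVA.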

Data set [2] deals with HepG2. Briefly: Genotoxicity in human HepG2 cells assessed as induction of DNA lesion at 100 uM after 24 hrs by comet assay. It counts as toxicity, cell-based. The conditions noted are these: hepg2, 24 h. In short, it runs like this: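 HepG2 cells were exposed to 100 μM for 24 h, with etoposide as positive control. Cells were embedded in agarose, lysed 2 h at 4°C at pH 10, unwound 40 min in alkali at pH >13 and electrophoresed at 25 V for 30 min at 4°C. After ethidium bromide staining, comet-tail nuclei were counted in >100 cells per field. Three independent experiments, one-way ANOVA.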

Data set [3] has as its system HepG2. The data set can be described thus: Cytotoxicity against human HepG2 cells assessed as cell death upto 100 uM after 24 hrs by LDH assay. The conditions noted are these: hepg2, 24 h. The class given is cell-based. In short, it runs like this:
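HepG2 cells were exposed to a range of concentrations up to 100 μM for 24 h, and cytotoxicity was measured by LDH release. n=3.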

Data set [4] addresses BDNF/NT-3 growth factors receptor (Rattus norvegicus) (UniProt Q63604). The data set can be described thus: Agonist activity at TrkB receptor in E17 rat embryo primary neurons assessed as TrkB phosphorylation at tyrosine 817 at 500 nM after 15 mins by immunoblotting analysis. It counts as functional. In short, it runs like this:
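Primary cortical cultures from E17 rat embryos were exposed to 500 nM for 15 min. Lysates were immunoblotted for p-TrkB and p-Akt (20 μg per lane). Two replicate experiments.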
A general note: In western blotting, separated proteins are transferred to a membrane and probed.

Data set [5] has as its system Mus musculus. The data set can be described thus: Agonist activity at TrkB receptor in C57BL/J6 mouse brain assessed as Akt phosphorylation at serine 473 in hippocampus at 1 mg/kg, po after 4 hrs by ELISA. Further details: dose 1 mg/kg. The class given is functional, organism-based. In short, it runs like this:
(§1)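 Male C57BL/6 mice, two months old, received a single 1 mg/kg oral dose, with saline controls. Brain was taken at set time points and lysed. Phospho-Akt S473 was measured by sandwich ELISA on 20 μg lysate: overnight capture at 4°C, detection antibody, HRP secondary and TMB, read at 450 minus 650 nm. Two replicate experiments, one-way ANOVA against control.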

Data set [6] has as its system Mus musculus. The data set can be described thus: Agonist activity at TrkB receptor in C57BL/J6 mouse brain assessed as TrkB phosphorylation at tyrosine 816 in hippocampus at 1 mg/kg, po after 4 hrs by immunoblotting analysis. The class given is functional, organism-based. Further details: dose 1 mg/kg. In outline:
(§2)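 Male C57BL/6 mice, two months old, received a single 1 mg/kg oral dose, with saline controls. Brain or hippocampus was collected 4 h later (time-course samples at various times). Homogenates were ultracentrifuged and 40 μg supernatant was immunoblotted for p-TrkB, p-Akt and p-MAPK.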

The subject of data set [7] is Mus musculus. The data set can be described thus: Agonist activity at TrkB receptor in C57BL/J6 mouse brain assessed as TrkB phosphorylation at tyrosine 816 in cortex at 5 mg/kg, po administered qd for 21 days by immunoblotting analysis. It counts as functional, organism-based. More on the design: dose 5 mg/kg.
Data set [8] concerns Mus musculus. Briefly: Agonist activity at TrkB receptor in C57BL/J6 mouse brain assessed as TrkB phosphorylation at tyrosine 706 at 1 mg/kg, po by immunoblotting analysis. It counts as functional, organism-based. Further details: dose 1 mg/kg. In short, it runs like this:
as §2

Data set [9] has as its system Mus musculus. The data set can be described thus: Antidepressant activity in C57BL/J6 mouse assessed as reduction of immobility at 5 mg/kg, po administered qd for 21 days recorded in last 4 mins by forced swim test. It counts as functional, organism-based. Further details: dose 5 mg/kg. In outline: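 Male C57BL/6J mice, 2–3 months old, were gavaged daily for 21 days with drug (5 or 2.5 mg/kg) or saline and adapted to the test room for 2 days. With no preswim, each mouse was placed for 6 min in a 16-cm cylinder of 24 °C water, 14 cm deep. Immobility in the last 4 min was scored blind and compared by unpaired t-test (n=6 or 8).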

For data set [10], the system named is Mus musculus. The data set can be described thus: Agonist activity at TrkB receptor in C57BL/J6 mouse brain assessed as Akt phosphorylation at serine 473 at 1 mg/kg, po after 1 hr by ELISA. It counts as functional, organism-based. More on the design: dose 1 mg/kg. In short, it runs like this:
as §1
(ELISA stands for enzyme-linked immunosorbent assay.)

For data set [11], the system named is Mus musculus. The data set can be described thus: Agonist activity at TrkB receptor in C57BL/J6 mouse brain assessed as Akt phosphorylation at serine 473 at 1 mg/kg, po after 8 hrs by ELISA. It counts as functional, organism-based. Further details: dose 1 mg/kg. In short, it runs like this:
as §1

Data set [12] relates to Mus musculus. Briefly: Agonist activity at TrkB receptor in C57BL/J6 mouse brain assessed as Akt phosphorylation at serine 473 at 1 mg/kg, po by immunoblotting analysis. It counts as functional, organism-based. More on the design: dose 1 mg/kg. In outline:
as §2

Data set [13] relates to Mus musculus. The data set can be described thus: Agonist activity at TrkB receptor in C57BL/J6 mouse brain assessed as Akt phosphorylation at serine 473 at 1 mg/kg, po after 4 hrs by ELISA. More on the design: dose 1 mg/kg. It counts as functional, organism-based. In short, it runs like this: as §1
The test system of data set [14] is Mus musculus. Briefly: Agonist activity at TrkA receptor in C57BL/J6 mouse brain assessed as TrkA phosphorylation at tyrosine 794 in cortex at 5 mg/kg, po administered qd for 21 days by immunoblotting analysis. It counts as functional, organism-based. Further details: dose 5 mg/kg.
Data set [15] relates to Mus musculus. Briefly: Agonist activity at TrkB receptor in C57BL/J6 mouse brain assessed as Akt phosphorylation at serine 473 at 1 mg/kg, po after 8 hrs by ELISA relative to control. The class given is functional. In outline: as §1
Data set [16] concerns Mus musculus. Briefly: Antidepressant activity in C57BL/J6 mouse assessed as increase in locomotion at 5 mg/kg, po qd for 21 days tested on day 22 by locomotor activity assay. The class given is functional, organism-based. Further details: dose 5 mg/kg. In short, it runs like this: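 Male C57BL/6J mice were gavaged with 5 mg/kg/day or saline vehicle for 21 days. On day 22, ambulation (consecutive photobeam breaks) was recorded in automated chambers for 2 h in 30-min intervals. n=6, two-way ANOVA.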

The subject of data set [17] is Mus musculus. The data set can be described thus: Agonist activity at TrkB receptor in C57BL/J6 mouse brain assessed as Akt phosphorylation at serine 473 in hippocampus at 1 mg/kg, po after 4 hrs by immunoblotting analysis. The class given is functional, organism-based. More on the design: dose 1 mg/kg. In outline: as §2
The subject of data set [18] is Mus musculus. Briefly: Agonist activity at TrkB receptor in C57BL/J6 mouse brain assessed as MAPK phosphorylation in hippocampus at 1 mg/kg, po after 4 hrs by immunoblotting analysis. The class given is functional, organism-based. More on the design: dose 1 mg/kg. In outline:
as §2

For data set [19], the system named is Mus musculus. The data set can be described thus: Elimination half life in mouse at 1 mg/kg, iv by HPLC analysis. It counts as ADME, organism-based. Further details: dose 1 mg/kg, route intravenous. To be noted: in vivo. In short, it runs like this: (§3)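 Mice of 20–30 g, 6–8 weeks old, dosed i.v. or orally. Blood was drawn at 3, 10, 30, 60, 120, 240, 360 and 480 min into lithium-heparin tubes, spun at 2500 × g for 15 min at 4°C within 1 h and stored at −20°C. Plasma was analysed by HPLC, 3 mice per time point. AUC was calculated by the linear/log trapezoidal method.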

Data set [20] deals with Mus musculus. The data set can be described thus: AUC last in mouse at 1 mg/kg, iv by HPLC analysis. It counts as ADME, organism-based, Plasma. Further details: time 0 - last, dose 1 mg/kg, route intravenous. To be noted: in vivo. In outline: as §3
Data set [21] relates to Mus musculus. The data set can be described thus: Volume of distribution in mouse at 1 mg/kg, iv by HPLC analysis. The class given is ADME, organism-based. More on the design: dose 1 mg/kg, route intravenous. To be noted: in vivo. In outline: (§4)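 Mice (20–30 g, 6–8 weeks old) were dosed i.v. or orally. Blood was drawn into lithium-heparin tubes at 3, 10, 30, 60, 120, 240, 360 and 480 min, with 3 mice per time point. Plasma was separated at 2500 × g for 15 min at 4°C within 1 h and stored at −20°C. Samples were analysed by HPLC, and AUC was calculated by the linear/log trapezoidal method.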

Data set [22] deals with Mus musculus. The data set can be described thus: Volume of distribution at steady state in mouse at 1 mg/kg, iv by HPLC analysis. It counts as ADME, organism-based. Further details: dose 1 mg/kg, route intravenous. The conditions noted are these: in vivo. In short, it runs like this:
as §4

Data set [23] has as its system Mus musculus. The data set can be described thus: AUC (infinity) in mouse at 1 mg/kg, iv by HPLC analysis. It counts as ADME, organism-based, Plasma. More on the design: time infinity, dose 1 mg/kg, route intravenous. The conditions noted are these: in vivo. In outline: as §3

Activity calls are given as the source filed them. No cut-off for these calls is given here.

Sequence of BDNF/NT-3 growth factors receptor (Rattus norvegicus) (Q63604 whole entry): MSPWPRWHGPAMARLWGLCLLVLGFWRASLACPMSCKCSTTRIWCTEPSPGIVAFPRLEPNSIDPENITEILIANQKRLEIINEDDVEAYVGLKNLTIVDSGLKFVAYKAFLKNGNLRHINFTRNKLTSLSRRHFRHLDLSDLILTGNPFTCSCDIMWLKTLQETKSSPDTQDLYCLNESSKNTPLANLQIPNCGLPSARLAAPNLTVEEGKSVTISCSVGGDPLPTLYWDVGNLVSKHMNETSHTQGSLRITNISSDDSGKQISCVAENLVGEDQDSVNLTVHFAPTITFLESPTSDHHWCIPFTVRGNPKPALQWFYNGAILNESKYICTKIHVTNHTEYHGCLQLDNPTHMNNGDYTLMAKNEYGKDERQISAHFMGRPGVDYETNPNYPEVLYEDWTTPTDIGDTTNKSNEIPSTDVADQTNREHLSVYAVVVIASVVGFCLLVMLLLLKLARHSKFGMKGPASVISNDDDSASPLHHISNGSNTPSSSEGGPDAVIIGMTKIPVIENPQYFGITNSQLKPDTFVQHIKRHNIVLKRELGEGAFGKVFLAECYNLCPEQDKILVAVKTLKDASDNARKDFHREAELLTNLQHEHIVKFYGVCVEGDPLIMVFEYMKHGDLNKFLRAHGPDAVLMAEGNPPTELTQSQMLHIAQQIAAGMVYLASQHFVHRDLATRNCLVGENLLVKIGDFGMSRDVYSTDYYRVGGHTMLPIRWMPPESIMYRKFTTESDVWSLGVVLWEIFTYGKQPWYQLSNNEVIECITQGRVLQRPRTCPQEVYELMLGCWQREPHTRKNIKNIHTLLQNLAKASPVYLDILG

With `O=c1cc(-c2ccc(N3CCCC3)cc2)oc2c1ccc1nc[nH]c12`, the Activity result in data set [1], in [2] and in data set [3] was “Non-toxic” in each case.
For `CN(C)c1ccc(-c2cc(=O)c3c(F)cc(O)c(O)c3o2)cc1`, the result in data set [4], in data set [5] and in data set [6] was Active.
In the case of `c1ccc2c(c1)cc1ccc3cccc4ccc2c1c34`, the Activity entry in data set [1] is recorded as “Toxic”.
Turning to `O=c1cc(-c2ccccc2)oc2c(O)c(O)cc(F)c12`, the result in data set [4], in data set [5] and in data set [6] was Active.
Take `O=c1cc(-c2ccc(F)cc2)[nH]c2c(O)c(O)ccc12`: the outcome in data set [4] was inactive. In addition, the outcome in data set [5] and in [6] was Active.
As for `O=c1c(F)c(-c2cccc(O)c2)oc2c(O)c(O)ccc12`, the result in [7], in [9], in data set [4], in [10], in data set [5] and in [6] was Active. The result in data set [8], in data set [11], in data set [12], in data set [13] and in [14] was inactive.
Regarding `CN(C)c1cccc(-c2cc(=O)c3ccc(O)c(O)c3o2)c1`, the outcome in data set [4], in [5] and in data set [6] was Active.
Regarding `O=c1cc(-c2ccc(F)cc2)oc2c(O)c(O)ccc12`, in data set [4], the result was inactive.
Turning to `O=c1cc(-c2cncnc2)oc2c(O)c(O)ccc12`, the result in [4], in [5] and in [6] was Active.
As to `CN(C)c1ccc(-c2cc(=O)c3ccc4nc[nH]c4c3o2)cc1`, the outcome in data set [7], in data set [9], in data set [16], in data set [4], in data set [17] and in data set [18] was Active. For the same compound, the result in [5] and in data set [6] was Active. Also, the Activity entry was “tde” in data set [8] (TDE = time-dependent effect); “Non-toxic” in data set [1]; 250% in [15]; “Toxic” in data set [2]; “tde” in [12] (TDE = time-dependent effect); “Non-toxic” in data set [3]. For the same compound, the result in data set [14] was inactive.
As for `O=c1cc(-c2ccccc2)[nH]c2c(O)c(O)ccc12`, the result in [4] was inactive. For the same compound, the outcome in data set [5] and in data set [6] was Active.
Take `Br.CN(C)c1ccc(-c2cc(=O)c3ccc(O)c(O)c3o2)cc1`: the “beta t1/2” value in [19] came out at 9 min. The outcome in [4], in [17], in data set [18], in data set [5] and in [6] was Active. The compound also showed an AUClast in [20] of 5930 ng·min/mL. The compound further came in with a Vz in data set [21] of 2.117 L/kg. The Vdss in [22] amounted to 0.803 L/kg. In data set [23], this compound came in with an AUC of 5943 ng·min/mL.
For the compound `O=c1c(F)c(-c2ccccc2)oc2c(O)c(O)ccc12`, the outcome in data set [4], in data set [5] and in data set [6] was Active.

As a reminder, the Vz is a proportionality between amount in the body and measured concentration, not a real space. Read a high Vz as extensive tissue distribution. One may read the Vdss as the apparent volume that relates the amount in the body to the concentration in plasma or blood. A low value points to little distribution into tissue. Usually AUC stands for concentration integrated over time. High values mean more exposure, low ones less exposure.
